{"source": "ChEMBL document CHEMBL2069227", "about": "“Cycloartane-type triterpenes from the leaves of Homonoia riparia with VEGF-induced angiogenesis inhibitory activity” (J Nat Prod, 2012)", "key": {"Rattus norvegicus [1]": {"test_system": "Rattus norvegicus", "assay": "Inhibition of VEGF-induced vascular permeability in intradermally dosed Sprague-Dawley rat assessed as reduction in extravasation of Evans blue dye by Miles assay", "assay_type": "functional, organism-based", "outline": "(§1)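 Male Sprague–Dawley rats (250–300 g) were anesthetized and shaved, then re-anesthetized 2–3 days later and given 150 μL 1% Evans blue i.v. After 15 min, 15 μL was injected intradermally: VEGF (100 ng/mL), compound (1, 5 or 10 μg/mL) in PBS, or PBS alone. Skin was dissected after 1 h, dye eluted with formamide at 56 °C, and OD read at 620 nm. n = 3 at 10 μg/mL.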"}, "Rattus norvegicus [2]": {"test_system": "Rattus norvegicus", "assay": "Inhibition of VEGF-induced vascular permeability in intradermally dosed Sprague-Dawley rat assessed as reduction in extravasation of Evans blue dye at 10 ug/ml by Miles assay", "assay_type": "functional", "outline": "as §1"}, "HUVEC [3]": {"test_system": "HUVEC", "assay": "Inhibition of VEGF-induced angiogenesis in HUVECs assessed as reduction in capillary-like tube formation on matrigel at 25 uM incubated for 6 hrs by fluorescence microscopy", "assay_type": "functional", "details": "Homo sapiens", "outline": "(§2)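 HUVECs were cultured to the supplier's standard protocol. 5 × 10^4 cells were plated on basement membrane extract in medium with VEGF (10 ng/mL), with or without compound, and incubated 6 h. Cells were stained with 2 μM Calcein AM in PBS for 30 min. Tubes were imaged by fluorescence microscopy and quantified by image analysis against untreated cultures. Means ± SD, n = 3.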"}, "HUVEC [4]": {"test_system": "HUVEC", "assay": "Inhibition of VEGF-induced angiogenesis in HUVECs assessed as reduction in capillary-like tube formation on matrigel at 12.5 uM incubated for 6 hrs by fluorescence microscopy", "assay_type": "functional", "details": "Homo sapiens", "outline": "as §2"}, "HUVEC [5]": {"test_system": "HUVEC", "assay": "Toxicity in HUVECs at 25 uM", "assay_type": "cell-based", "details": "human"}, "HUVEC [6]": {"test_system": "HUVEC", "assay": "Toxicity in HUVECs at 12.5 uM", "assay_type": "cell-based", "details": "human"}}, "note": "Activity calls are given as the source filed them. The calls are words filed in the database; no cut-off is given here.", "data": [{"molecule": "C=C(CC[C@@H](C)[C@H]1[C@@H](O)C[C@@]2(C)[C@@H]3C[C@@H](O)[C@H]4C(C)(C)[C@@H](O)CC[C@@]45C[C@@]35CC[C@]12C)C(C)C", "note": "(relative stereo)", "values": [{"measurement": "inhibition", "setting": "Rattus norvegicus [1]", "result": "inactive"}]}, {"molecule": "C=C(CC[C@@H](C)[C@H]1[C@@H](O)C[C@@]2(C)[C@@H]3[C@@H](O)C[C@H]4C(C)(C)[C@@H](O[C@@H]5OC[C@@H](O)[C@H](O)[C@H]5O)CC[C@@]45C[C@@]35CC[C@]12C)C(C)C", "values": [{"measurement": "inhibition", "setting": "Rattus norvegicus [1]", "result": "Dose-dependent effect"}]}, {"molecule": "C=C(CC[C@@H](C)[C@H]1CC[C@@]2(C)[C@@H]3[C@@H](O)[C@@H](O)[C@H]4C(C)(C)[C@@H](O[C@@H]5OC[C@@H](O)[C@H](O)[C@H]5O)CC[C@@]45C[C@@]35CC[C@]12C)C(C)C", "note": "(relative stereo)", "values": [{"measurement": "inhibition", "setting": "Rattus norvegicus [1]", "result": "inactive"}]}, {"molecule": "C=C(CC[C@@H](C)[C@H]1CC[C@@]2(C)[C@@H]3[C@@H](O)[C@@H](O)[C@H]4C(C)(C)[C@@H](O)CC[C@@]45C[C@@]35CC[C@]12C)C(C)C", "values": [{"measurement": "inhibition", "setting": "Rattus norvegicus [1]", "result": "inactive"}]}, {"molecule": "C=C(CC[C@@H](C)[C@H]1[C@@H](O)C[C@@]2(C)[C@@H]3C[C@@H](O)[C@H]4C(C)(C)[C@@H](O[C@@H]5OC[C@@H](O)[C@H](O)[C@H]5O)CC[C@@]45C[C@@]35CC[C@]12C)C(C)C", "note": "(relative stereo)", "values": [{"measurement": "inhibition", "setting": "Rattus norvegicus [1]", "result": "Dose-dependent effect"}]}, {"molecule": "C=C(CC[C@@H](C)[C@H]1[C@@H](O)C[C@@]2(C)[C@@H]3[C@@H](O)[C@@H](O)[C@H]4C(C)(C)[C@@H](O[C@@H]5OC[C@@H](O)[C@H](O)[C@H]5O)CC[C@@]45C[C@@]35CC[C@]12C)C(C)C", "values": [{"measurement": "inhibition", "setting": "Rattus norvegicus [1]", "result": "Dose-dependent effect"}, {"measurement": "inhibition (INH)", "setting": "Rattus norvegicus [2]", "result": 64, "unit": "%"}, {"measurement": "inhibition at 25 µM", "setting": "HUVEC [3]", "result": 59.5, "unit": "%"}, {"measurement": "inhibition at 12.5 µM", "setting": "HUVEC [4]", "result": 28.5, "unit": "%"}, {"measurement": "Activity", "setting": "HUVEC [5]", "result": "Non-toxic"}, {"measurement": "Activity", "setting": "HUVEC [6]", "result": "Non-toxic"}]}]}
